High-throughput results (PubChem)
In the library only some 3.5% were active in any assay of this set; here they are far more common.
FN deposit inh = fibronectin deposition inhibition | AH1F fibroblasts, Alexa488-fibronectin deposition fluorescence, overnight | inhibition, % at 12.6 µM | 0.086% of 350,000 active;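 active = mean inhibition across replicates of 30% or more, regardless of how many single replicates reach that level; inconclusive = mean under 30% yet at least half of replicates reach 30%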;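 note: positive control wells lacked labelled fibronectin entirely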
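Material: AH1F fibroblast monolayer depositing Alexa488-labelled fibronectin into matrix / Amount: 10000 AH1F cells per well / Signal: fluorescence 485/525 nm / Medium: DMEM, 2% serum / Compound: single dose, pinned / Incubation: 1 h cell adhesion before compound, then overnight fibronectin incubation / Reagent: Alexa488-FN, 24 nM final / Read-out: inhibition of fibronectin deposition signal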
PglD inh = PglD (C. jejuni) enzyme inhibition. 0.098% of 360,000 active. AID 602405. purified PglD enzyme, DTNB colorimetric CoA detection. inhibition, % at 12.5 µM; in the data active = inhibition above about 16%, passing the limit was not always enough; inconclusive = no clear call, values can overlap the other calls
DENV2 CPE rescue = DENV2-induced cell death inhibition; 1.7% of 350,000 active; CPE inhibition, % at 9.99 µM; DENV2-infected cells, cytopathic effect rescue, plate reader; in the data active = CPE inhibition above about 20%, passing the limit was not always enough; inconclusive = no clear call, values can overlap the other calls; tested in BHK-21 cells;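 note: 0% = median of neutral control wells and 100% = median of positive control wells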
Env fusion inh = inhibitors of HIV Env-mediated cell fusion; 1.1% of 360,000 active; HeLa-JRFL Env/CEM21 cell fusion, luciferase; inhibition, % at 12.3 µM;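 active = mean replicate inhibition score of at least 50 and every replicate individually at or above 50; inconclusive = only one of the two criteria met; inactive = mean below 50 and not all replicates reaching 50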;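 note: 0% = plate neutral controls and 100% = maraviroc near 300 nM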
Ecoli rRNA inh = inhibits bacterial ribosomal RNA function over humanized ribosomes | E. coli WT GFP vs humanized-ribosome RFP mutants, fluorescence, 24 h; active compounds read low; DMSO median 0, no signal -100 | GFP signal change (wild-type ribosome), % (test concentration not listed) | 1.6% of 350,000 active | AID 720706;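 active = significant combined selectivity score with lowered wild-type GFP, culture density cut under 30%, mutant RFP and density less affected; inactive = any of these conditions unmet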
PGC1a acetyl inh = modulators of PGC1a acetylation | U2OS PGC1a acetylation, AlphaScreen anti-acetyl-lysine; with virally co-expressed GCN5 acetyltransferase | inhibition, % at 15.6 µM | 0.17% of 350,000 active;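 active = every replicate shows inhibition of at least 40%; inconclusive = mean inhibition at least 40% but some replicate below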;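 note: 0% = neutral control wells and 100% = positive control wells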
An asterisk follows results filed as active; ? = inconclusive; nt = no result shown; ! = not active in a repeat; [ ] = dose if it differs, or a comment.

SMILES | FN deposit inh | PglD inh | DENV2 CPE rescue | Env fusion inh | Ecoli rRNA inh | PGC1a acetyl inh
CC(C)CCN(C(=O)Nc1ccc(Cl)cc1)C1CCN(C(C)C)CC1 | -6 | nt | 1 | -13 | -35* | 2
C[C@H]1CCCCO[C@@H](CN(C)Cc2ccc(C(=O)O)cc2)[C@@H](C)CN([C@@H](C)CO)C(=O)c2cc(NC(=O)CCCN(C)C)ccc2O1 | nt | -2 | -8 | -8[16.7 µM] | 5 | 18
CC(C(=O)Nc1ccc(C#N)cc1)N(C)Cc1cccs1 (stereo not drawn) | 4 | -1 | 2 | -11 | -5 | -7
COc1ccc(N=C2S/C(=C\c3ccc(N4CCOCC4)o3)C(=O)N2CCc2c[nH]c3ccccc23)cc1 | nt | -5 | nt | nt | nt | 62*
COc1ccc(C(=O)NNC(=O)c2ccc3ccccc3c2O)cc1 | 5 | -4 | -2 | 3 | -24* | nt
O=C(Nc1ccc(CN2CCOCC2)cc1)c1ccc(F)cc1 | -8 | -6 | -2 | -52 | 5 | 54*
O=C1OC[C@H]2CCCN2C(=O)[C@@H](CC(=O)N(CCO)Cc2ccccc2)C/C=C\C[C@H]1Cc1ccc(F)cc1 | -4 | -4 | ? | -15 | -10 | 0
CN(C)C(=O)C[C@@H]1C[C@@H]2c3cc(NC(=O)Nc4ccc(F)cc4)ccc3O[C@@H]2[C@H](CO)O1 | 0 | 0 | 2 | -12[16.7 µM] | 1 | 10
C[C@@H]1CN([C@@H](C)CO)C(=O)c2cccc(NC(=O)Nc3ccccc3)c2O[C@H]1CN(C)Cc1ccc(C(=O)O)cc1 | nt | -7 | ? | nt | 1 | 2
CC(C)(C)NC(=O)C(c1cccc2ccccc12)n1c(=O)c(-c2ccccc2)nc2ccccc21 (stereo not drawn) | -4 | nt | 27* | 10 | nt | nt
C#CC(=O)N(c1cccc(OC)c1)C(C(=O)NC1CCCC1)c1cccs1 (stereo not drawn) | nt | 4 | -6 | nt | -13 | 93*
C[C@H](CO)N1C[C@H](C)[C@H](CN(C)S(C)(=O)=O)Oc2cc(C#CCN(C)C)ccc2S1(=O)=O | nt | -3 | -3 | 9[16.7 µM] | 3 | 6
COc1ccc2c3c([nH]c2c1)[C@H](CO)N(C(=O)Nc1ccc(F)cc1)CC31CN(CC2CC2)C1 | nt | nt | 29* | nt | 1 | -14
C/C=C/c1ccc([C@H]2[C@H]3CN(C(=O)c4ccccc4)CC(=O)N3[C@H]2CO)cc1 | nt | nt | 17 | nt | 1 | 16
CCNC(=O)[C@H]1[C@H](CO)[C@H]2Cn3c(ccc(-c4cccc(OC)c4)c3=O)[C@H]2N1S(C)(=O)=O | nt | -2 | 28* | nt | 3 | nt
Cc1csc(-c2nc3ccccc3n2C(C)c2nc3ccccc3[nH]2)c1 (stereo not drawn) | 6 | nt | 1 | -19 | -30* | nt
CC(=O)Nc1ccc(C=NNc2nnc(NN=Cc3ccc(NC(C)=O)cc3)c3ccccc23)cc1 | -3 | nt | -5 | 15 | -16* | nt
O=C(c1ccc(Cl)c(Cl)c1)N1CCC(=O)N([C@H](COCc2cccc(C(F)(F)F)c2)Cc2ccccc2)CC1 | 12 | nt | 11 | 92* | 18 | nt
COc1ccc(CN(C)C[C@@H]2Oc3ccc(NS(=O)(=O)c4cccs4)cc3C(=O)N([C@@H](C)CO)C[C@H]2C)cc1 | 7 | 2 | 32* | -7[16.7 µM] | 8 | -8
C[C@H](CO)N1C[C@H](C)[C@@H](CN(C)S(=O)(=O)c2cccs2)Oc2c(NS(=O)(=O)c3ccc(Cl)cc3)cccc2C1=O | nt | 2 | -2 | -36[16.7 µM] | -5 | 3
CNC[C@@H]1Oc2ccc(NS(=O)(=O)c3ccc(Cl)cc3)cc2C(=O)N([C@H](C)CO)C[C@@H]1C | 3 | 2 | 39*! | -1 | -2 | 2
C[C@H](CO)N1C[C@H](C)[C@H](CN(C)C(=O)C2CCCCC2)OCCCC[C@H](C)Oc2ccc(NC(=O)CCC(F)(F)F)cc2C1=O | nt | -2 | 0 | -9[16.7 µM] | -3 | 12
CO[C@@H]1CN(C)C(=O)c2ccc(NC(=O)C3CC3)cc2OC[C@@H](C)N(Cc2cccc(F)c2)C[C@H]1C | 3 | nt | -6 | nt | -5 | 7
CCN(CC)CCNc1ccc(CO)c2oc3cc(Cl)ccc3c(=O)c12 | 3 | 1 | 64* | -6 | 0 | 7
COc1ccc(S(=O)(=O)N[C@H]2CC[C@H](CC(=O)N3CCN(c4ccccc4)CC3)O[C@@H]2CO)cc1 | -10 | -1 | -3 | 2[16.7 µM] | -2 | 3
SMILES | FN deposit inh | PglD inh | DENV2 CPE rescue | Env fusion inh | Ecoli rRNA inh | PGC1a acetyl inh
C[C@@H]1CN([C@H](C)CO)C(=O)Cc2cc(NS(=O)(=O)c3ccc(F)cc3)ccc2O[C@H]1CN(C)C(=O)Nc1ccccc1 | nt | -10 | -11 | -12[16.7 µM] | 1 | 1
C[C@@H]1CN([C@@H](C)CO)C(=O)c2cc(-c3ccncc3)cnc2O[C@H]1CN(C)S(=O)(=O)c1ccccc1 | nt | 0 | 1 | -24[16.7 µM] | -1 | 5
O=C(c1cccc(F)c1)N1C[C@H]2[C@@H](c3ccccc31)[C@H](CO)N2C(=O)c1cccc(F)c1 | -3 | 5 | -9 | nt | 1 | -6
CCc1cc(OCCN(C)C)ccc1Cl | nt | nt | -2 | 23 | 6 | 0
CO[C@@H]1CN(C)C(=O)c2ccc(NC(=O)c3ccc(Oc4ccccc4)cc3)cc2OC[C@H](C)NC[C@@H]1C | 12 | -1 | ? | 23[16.7 µM] | -2 | 1
C=CC[C@@]1(C(=O)N2CCOCC2)N=C(c2ccc(OCCCO)cc2)O[C@@H]1c1ccccc1 | nt | 9 | -1 | -14[16.7 µM] | nt | nt
Cc1ccc(C2=C(O)c3ccccc3C(=O)C2=O)cc1 | 1 | -1 | 3 | -7 | -9 | -8
O=C(NCc1ccco1)c1ccc(Cn2c(=O)c3ccccc3n(Cc3cccc(Cl)c3)c2=O)cc1 | 6 | -5 | nt | 89* | nt | 5
c1ccc2[nH]c(SCc3cn4cccnc4n3)nc2c1 | 31* | nt | nt | 1 | nt | nt
CC(C)N(Cc1nc(-c2ccccc2)no1)C(=O)c1ccc2c(c1)OCO2 | nt | -2 | nt | nt | -29* | -1
C[C@H](CO)N1C[C@H](C)[C@H](CN(C)C(=O)Nc2ccc(C(F)(F)F)cc2)OCCCC[C@H](C)Oc2ccc(NC(=O)CCC(F)(F)F)cc2C1=O | nt | 0 | -8 | -19[16.7 µM] | 5 | 6
CN1CCN(CCCOc2ccc(-c3ccccc3)cc2)CC1 | 2 | -5 | -9 | -13 | 3 | -18
COc1ccc(S(=O)(=O)N(C)C[C@@H]2OCCCC[C@H](C)Oc3ccc(NS(C)(=O)=O)cc3C(=O)N([C@@H](C)CO)C[C@H]2C)cc1 | nt | 2 | 1 | 11[16.7 µM] | -5 | 4
C[C@H]1CN([C@@H](C)CO)S(=O)(=O)c2ccc(C#CC3CC3)cc2O[C@H]1CN(C)CC1CC1 | -2 | -3 | 14 | -1[16.7 µM] | 4 | -7
COc1ccc(CN(C)C[C@@H]2Oc3c(NC(=O)c4cc(C)nn4C)cccc3C(=O)N([C@H](C)CO)C[C@H]2C)cc1 | nt | 1 | 27* | nt | -6 | 0
CC(C)NC(=O)N(C)C[C@H]1Oc2ccc(NC(=O)CCC(F)(F)F)cc2C(=O)N([C@@H](C)CO)C[C@@H]1C | nt | 0 | 23* | nt | 4 | 5
Cc1cccc(N2CC(C(=O)Nc3cccc(S(=O)(=O)N4CCCCC4)c3)CC2=O)c1C (stereo not drawn) | -3 | 4 | -5 | 11 | -25* | -12
Cc1noc(C)c1S(=O)(=O)N(C)C[C@@H]1Oc2ccc(NC(=O)Cn3cnnn3)cc2CC(=O)N([C@H](C)CO)C[C@H]1C | nt | 0 | 8 | 1[16.7 µM] | 1 | -10
